Data on 13 compounds can be found in ChEMBL document CHEMBL1926571, “Design, synthesis and the effect of 1,2,3-triazole sialylmimetic neoglycoconjugates on Trypanosoma cruzi and its cell surface trans-sialidase” (Bioorg Med Chem, 2012).

Molecules are shown by their SMILES. pIC50, pKd: −log10 of the molar value. Where only a bound is given, the exact number is not on record here.

Data set [1] deals with Trypanosoma cruzi. The experiment in a line: Inhibition of Trypanosoma cruzi N-terminus His-tagged trans-Sialidase using MuNANA as substrate at 1 mM after 10 mins by fluorometric analysis. Summed up:
(§1)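 Recombinant His-tagged 70 kDa enzyme truncated of C-terminal repeats, retaining catalytic N-terminal domain. Triplicate wells: pH 7.4 phosphate buffer, enzyme and inhibitor (added as 4.0 or 2.0 mM solution, 1.0 or 0.5 mM final) preincubated 10 min at 26 °C; MuNANA added at 0.1 mM final. Released methylumbelliferone fluorescence (ex 360/em 460 nm) read after 10 min; percent inhibition.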

For data set [2], the system named is Trypanosoma cruzi. The experiment in a line: Antitrypanosomal activity against Trypanosoma cruzi […] infected in monkey LLC-MK2 cells after 4 days by beta-galactosidase reporter gene assay. It counts as functional, organism-based. As to conditions: LLC-MK2, 96 h. Summed up:
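LLC-MK2 cells in phenol-red-free RPMI with 10% FBS, 2×10^3/well, grown 24 h, then infected with 1×10^4 trypomastigotes of T. cruzi Tulahuen expressing E. coli β-galactosidase; compounds added 24 h later (0.5 mM–3.5 µM) for 4 days. Lysed with PBS/0.5% Triton X-100 containing 100 µM CPRG, 4 h at 37 °C, A570. Concentration giving 50% trypanocidal activity reported as IC50.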
(In general: In a reporter assay the amount or activity of a reporter protein is the signal.)

Data set [3] relates to Trypanosoma cruzi. As to the kind of experiment: Inhibition of Trypanosoma cruzi N-terminus His-tagged trans-Sialidase using MuNANA as substrate at 0.5 mM after 10 mins by fluorometric analysis. Summed up: as §1
The nature of data set [4]: Cytotoxicity against C57BL/6 mouse spleen cells assessed as cell death at 500 to 780 uM mM after 24 hrs by propidium iodide staining-based flow cytometric analysis. As to conditions: 7.8 µM, in the assay text read “500 to 7.8 uM” for “500 to 780 uM”. Summed up: (§2)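 Spleen cells from C57BL/6 mice, red cells lysed 5 min (Tris-HCl pH 7.5/ammonium chloride), in RPMI 1640 with 10% FBS at 5×10^5 cells/well, exposed to a range of compound concentrations for 24 h at 37 °C. Tween 20 at 0.5% as death control. Stained with 10 µg/mL propidium iodide, read by flow cytometry.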

Data set [5] in a line: (§3) Inhibition of Trypanosoma cruzi trans-Sialidase.
The test system of data set [6] is Trypanosoma cruzi. The data set is described as §3. Conditions: concentration not given here.
Data set [7] is described as follows: Cytotoxicity against C57BL/6 mouse spleen cells assessed as cell death at 0.5 mM after 24 hrs by propidium iodide staining-based flow cytometric analysis. Conditions: 500 µM. Summed up:
as §2
In general terms: Flow cytometry measures light scatter and fluorescence of single cells or particles in a stream.

The nature of data set [8]: Binding affinity to Trypanosoma cruzi trans-Sialidase by surface plasmon resonance assay. (SPR reads the build-up and loss of mass on a sensor chip optically.)
The nature of data set [9]: Cytotoxicity against C57BL/6 mouse spleen cells assessed as cell death at 250 to 780 uM mM after 24 hrs by propidium iodide staining-based flow cytometric analysis. As to conditions: 7.8 µM, in the assay text read “250 to 7.8 uM” for “250 to 780 uM mM”. Summed up: as §2

Broadly, the inhibition is the share of the control response that was lost under treatment. One may read the pIC50 as the negative decadic logarithm of the IC50, by convention in mol/L. For the compound `CC(=O)N[C@H]1[C@H]([C@H](O)[C@H](O)CO)O[C@@](OCc2cn([C@H]3[C@@H](O)[C@H](O)O[C@H](CO)[C@@H]3O)nn2)(C(=O)O)C[C@@H]1O`, the results for the inhibition in the data set on Trypanosoma cruzi [1] and with Trypanosoma cruzi [3] were 69% and 1.5%, respectively. In addition, the pIC50 with Trypanosoma cruzi [2] was less than 2.70. Also, the Activity entry in data set [4] is reported as “Non-toxic”.

`Cc1ccc(S(=O)(=O)Nc2ccc(C(=O)/C=C/c3ccc(O)c(O)c3)cc2)cc1` had a pIC50 in data set [5] of 6.05.

On to `O=c1c(O)c(-c2cc(O)c(O)c(O)c2)oc2cc(O)cc(O)c12` [MYRICETIN], for which, in data set [5], the pIC50 was 6.24.

In the case of `CCCCCCCCO[C@@H]1O[C@H](CO)[C@H](O)[C@H](O)[C@H]1O`, the inhibition with Trypanosoma cruzi [6] was determined as 84%.

In the data set with Trypanosoma cruzi [2], `O=C(Cn1ccnc1[N+](=O)[O-])NCc1ccccc1` [BENZNIDAZOLE] showed a pIC50 of 3.90.

For `CO[C@H]1O[C@H](CO)[C@H](O)[C@H](OCc2cn(C(C(=O)O)C(C)O)nn2)[C@H]1O` (some centres undefined), the inhibition with Trypanosoma cruzi [1] was determined as 5%; in the data set on Trypanosoma cruzi [3], 1.5%. Also, the pIC50 in the data set with Trypanosoma cruzi [2] is 3.43. The Activity in [7] is reported as greater than 80%.

`Cc1ccc(S(=O)(=O)N2c3ccccc3C(=O)C3=Cc4cc(O)c(O)c5c(O)c(O)cc(c45)C32)cc1` (centres undefined) gave a negative-log IC50 (pIC50) in data set [5] of 6.22.

Regarding `CC(=O)N[C@H]1[C@H]([C@H](O)[C@H](O)CO)O[C@@](OCc2cn([C@@H]3[C@@H](O)[C@@H](O)O[C@H](CO)[C@H]3O)nn2)(C(=O)O)C[C@@H]1O`, the results for the inhibition in the data set with Trypanosoma cruzi [1] and in the data set on Trypanosoma cruzi [3] were 67% and 1.5%, respectively. In the data set on Trypanosoma cruzi [2], the pIC50 is 3.14. Further, the Activity result in [4] was “Non-toxic”.

Usually pKd stands for −log10 of the Kd, conventionally taken in molar units. In [8], `CC(=O)N[C@H]1[C@H]([C@H](O)[C@H](O)CO)O[C@@](CCCc2ccccc2)(C(=O)O)C[C@@H]1O` gave a pKd of 3.80.

With `CCCCCCCCO[C@@H]1O[C@H](COC)[C@H](O)[C@H](O)[C@H]1O`, the inhibition with Trypanosoma cruzi [6] came out at 75%.

With `CC(=O)N[C@H]1[C@H]([C@H](O)[C@H](O)CO)O[C@@](OCc2cn([C@@H]3O[C@H](CO)[C@H](O)[C@H](O)[C@H]3O)nn2)(C(=O)O)C[C@@H]1O`, the inhibition in the data set with Trypanosoma cruzi [1] amounted to 88%; with Trypanosoma cruzi [3], 1.5%. In the data set on Trypanosoma cruzi [2], this compound gave a pIC50 of 3.32. Also, the Activity in [7] is listed as greater than 80%.

Regarding `CC(=O)N[C@H]1[C@H]([C@H](O)[C@H](O)CO)O[C@@](OCc2cn(C[C@H]3O[C@H](O)[C@H](O)[C@@H](O)[C@H]3O)nn2)(C(=O)O)C[C@@H]1O`, the results for the inhibition in the data set with Trypanosoma cruzi [1] and in the data set with Trypanosoma cruzi [3] were 91% and 30%, respectively. Further, in the data set with Trypanosoma cruzi [2], the pIC50 was 3.59. For the same compound, the figures for the Activity in data set [7] and in [9] were 55% and “Non-toxic”, respectively.

`Cc1ccc(S(=O)(=O)Nc2cccc(C(=O)/C=C/c3ccc(O)c(O)c3)c2)cc1`: the negative logarithm of the IC50 (pIC50) in [5] is 5.60.
